MrgX1 ag: activates human MrgX1 receptor signaling | MrgX1-HEK293 cells, Fluo-4 calcium fluorescence, agonist mode; hits give high values | actives 0.44% (n = 310,000) | B-score at 10 µM | Q96LB2;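 active = calcium response B-score plate-corrected fluorescence ratio at least 3 library SD, with starting fluorescence B-score inside 5 SD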
Target sequence (Q96LB2 whole entry, looked up): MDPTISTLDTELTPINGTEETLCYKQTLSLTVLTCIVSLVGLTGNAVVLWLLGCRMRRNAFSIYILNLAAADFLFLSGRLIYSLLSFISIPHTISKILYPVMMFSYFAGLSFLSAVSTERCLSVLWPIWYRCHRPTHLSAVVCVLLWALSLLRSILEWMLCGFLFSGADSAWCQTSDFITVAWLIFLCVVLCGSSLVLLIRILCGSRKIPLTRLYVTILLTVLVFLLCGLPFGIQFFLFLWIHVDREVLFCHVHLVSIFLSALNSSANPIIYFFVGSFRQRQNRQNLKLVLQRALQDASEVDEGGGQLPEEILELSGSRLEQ
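Test system: HEK293 cells stably expressing human MrgX1 receptor; Input: fifteen thousand cells per well; Dosing: compound delivered in addition one of three; Schedule: overnight seeding, then 1 h dark dye loading; Technique: Fluo-4 NW calcium fluorescence; Measure: B-scored fluorescence response ratio; Controls: positive and negative controls per plate.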
RGS4 inh: human RGS4 inhibition | P49798 | HEK293 M3R/RGS4 inducible, Fluo-4 calcium flux; hits give high values; triggered by carbachol at its EC20 | B-score at 10 µM | actives 0.45% (n = 310,000) | AID 463165;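 active = B-score, a plate-corrected calcium signal, over three deviations above library mean, with baseline fluorescence within five deviations of library mean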;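 note: RGS4 expression induced by doxycycline in cells with stable M3 receptor; B-score is computed from the integrated fluorescence ratio over baseline after carbachol; higher B-score means a larger calcium signal and so more RGS4 inhibition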
Target sequence (P49798 whole entry, looked up): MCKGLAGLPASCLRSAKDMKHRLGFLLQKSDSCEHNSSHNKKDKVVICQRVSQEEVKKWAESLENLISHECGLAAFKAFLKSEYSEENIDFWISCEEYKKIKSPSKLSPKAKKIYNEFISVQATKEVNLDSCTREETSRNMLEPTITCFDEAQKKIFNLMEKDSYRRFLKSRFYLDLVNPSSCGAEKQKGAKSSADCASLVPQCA
MrgX1 allo act: allosterically activates human MrgX1 receptor signaling | B-score at 10 µM | Q96LB2 | MrgX1-HEK293, Fluo-4 calcium flux, FDSS; hits give high values | actives 0.63% (n = 310,000);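 active = plate-corrected calcium response at least 3 library SD above typical, normal starting fluorescence, not activating the receptor alone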;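 note: compound read alongside a low EC10 to EC30 dose of BAM8-22 agonist; peak minus trough fluorescence over baseline measured at the second addition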
RGS4 pot: RGS4 potentiation or activation; HEK293 M3R/inducible RGS4, carbachol calcium flux Fluo4; hits give low values; B-score at 10 µM; actives 0.92% (n = 310,000);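 active = B-score of the integrated calcium signal more than 4 SD below the library mean, with starting fluorescence not abnormally high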;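 note: negative B-score means reduced calcium response which marks RGS4 activation or potentiation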
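System – HEK293 FlpIn-TREx cells, stable M3R, doxycycline-inducible RGS4 · Reagent – ECmax carbachol challenge · Times – compound preincubation 20 min at room temperature before agonist · Technique – Fluo4 fluorescence kinetic imaging of calcium · Measure – B score of integrated Fluo4 ratio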
MrgX1 antag: antagonists of human MrgX1 receptor; MRGX1-HEK293 calcium flux, Fluo-4, BAM8-22 antagonism; hits give low values; B-score at 10 µM; actives 1.3% (n = 310,000); AID 588676;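 active = calcium-response B-score plate-corrected more than 3 library SD below zero, starting fluorescence within 5 deviations, no agonist response on first addition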;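 note: peak minus trough fluorescence over baseline after final BAM8-22 challenge near maximal dose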
MrgX1 allo conf: reconfirmed allosteric activator of human MrgX1 receptor | shares compounds with MrgX1 allo act | MrgX1-HEK293, Fluo-4 calcium fluorescence, FDSS | activation (ratio percentage), % at 10 µM | actives 13% (n = 1,200);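 active = ratio at least 3 SD above the weak peptide control, stable starting fluorescence, no direct agonism earlier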;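 note: compound followed by low BAM8-22 agonist challenge near EC20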
HEK293 Ca flux: MrgX1 antagonist counter-screen hit in parental HEK293 cells; shares compounds with MrgX1 antag; actives 2% (n = 4,000); fluorescence ratio F(max-min)/F0 at 10 µM; Fluo-4 calcium fluorescence, FDSS;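 active = duplicate-averaged calcium fluorescence ratio at least three times the standard deviation of buffer wells, a nonspecific response in parental cells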
HEK293 Ca counter: activity in parental HEK293 cells without MrgX1. shares compounds with MrgX1 antag. parental HEK293 calcium flux, Fluo-4 fluorescence ratio; hits give high values. fluorescence ratio F(max-min)/F0 at 10 µM. actives 0.4% (n = 4,000). AID 624114;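 active = calcium fluorescence ratio, averaged over duplicates, at least 3 SD of the buffer-well ratio, meaning a nonspecific response in receptor-free cells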;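 note: untransfected parental HEK293 lacking MrgX1 used as counterscreen for MrgX1 allosteric activators; fluorescence change taken during the second addition on a kinetic imager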
HEK293 Ca cntr2: counter-screen for MrgX1 activators: effect in parental HEK293 cells. shares compounds with MrgX1 antag. Fluo-4 calcium fluorescence (FDSS); hits give high values. fluorescence ratio F(max-min)/F0 at 10 µM. actives 8.7% (n = 4,000). AID 624115;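 active = calcium fluorescence ratio at least three times the spread of buffer wells, meaning a non-specific response in parental cells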
The depositor's hits bear a star. Rows were chosen to be rich in hits. Some 3.5% of all compounds tested hit in one or more screens of this group.

Results for COC(=O)CSc1nc(C)cc(C(F)(F)F)c1C#N ?
MrgX1 ag: inactive; RGS4 inh: inactive; MrgX1 allo act: inactive; RGS4 pot: inactive; MrgX1 antag: inactive

What do the screens show for `CCOC(=O)c1c(-c2cccs2)csc1N`?
MrgX1 ag: inactive; RGS4 inh: inactive; MrgX1 allo act: 8.4*; RGS4 pot: inactive; MrgX1 antag: inactive; MrgX1 allo conf: inactive; HEK293 Ca flux: inactive; HEK293 Ca counter: inactive; HEK293 Ca cntr2: inactive

Results for CC1CCCC(C)N1C(=O)c1cc(-c2ccc3c(c2)OCO3)on1 (stereo not drawn) ?
MrgX1 ag: inactive; RGS4 inh: inactive; MrgX1 allo act: 11*; RGS4 pot: inactive; MrgX1 antag: inactive; MrgX1 allo conf: inactive; HEK293 Ca flux: inactive; HEK293 Ca counter: inactive; HEK293 Ca cntr2: inactive

How did C/C(N)=C(/C#N)C(=O)CSc1nc2scc(-c3ccc(F)cc3)c2c(=O)n1C do in these assays?
MrgX1 ag: inactive; RGS4 inh: inactive; MrgX1 allo act: inactive; RGS4 pot: inactive; MrgX1 antag: inactive

How did CC1CC(C)CN(C2CCCCC2NS(=O)(=O)c2ccc(Cl)cc2)C1 (stereo not drawn) do in these assays?
MrgX1 ag: inactive; RGS4 inh: inactive; MrgX1 allo act: 8.2*; RGS4 pot: inactive; MrgX1 antag: inactive; MrgX1 allo conf: inactive; HEK293 Ca flux: inactive; HEK293 Ca counter: inactive; HEK293 Ca cntr2: inactive

How did CCC(c1nnnn1CCc1ccccc1)N1CCN(c2ccc(OC)cc2)CC1 (stereo not drawn) do in these assays?
MrgX1 ag: inactive; RGS4 inh: inactive; MrgX1 allo act: 7.7*; RGS4 pot: inactive; MrgX1 antag: inactive; MrgX1 allo conf: inactive; HEK293 Ca flux: inactive; HEK293 Ca counter: inactive; HEK293 Ca cntr2: inactive

How did COCc1cc(SC2CCCCC2)nc(C)n1 do in these assays?
MrgX1 ag: inactive; RGS4 inh: inactive; MrgX1 allo act: 15*; RGS4 pot: inactive; MrgX1 antag: inactive; MrgX1 allo conf: inactive; HEK293 Ca flux: inactive; HEK293 Ca counter: inactive; HEK293 Ca cntr2: inactive

How did CCOC(=O)c1c(NC(=O)Cn2cnc([N+](=O)[O-])n2)sc2c1CCC(C)C2 (stereo not drawn) do in these assays?
MrgX1 ag: inactive; RGS4 inh: inactive; MrgX1 allo act: inactive; RGS4 pot: inactive; MrgX1 antag: inactive

How did CC1(C)CC(=O)c2sc(NS(=O)(=O)c3ccc(Br)cc3)nc2C1 do in these assays?
MrgX1 ag: inactive; RGS4 inh: inactive; MrgX1 allo act: 13*; RGS4 pot: inactive; MrgX1 antag: inactive; MrgX1 allo conf: inactive; HEK293 Ca flux: inactive; HEK293 Ca counter: inactive; HEK293 Ca cntr2: inactive

How did CN1C2CCC1/C(=C/c1cccn1C)C(=O)/C2=C\c1cccn1C do in these assays?
MrgX1 ag: inactive; RGS4 inh: inactive; MrgX1 allo act: inactive; RGS4 pot: inactive; MrgX1 antag: inactive

What do the screens show for `COc1ccc(-c2nn(-c3ccccc3)cc2N)cc1`?
MrgX1 ag: inactive; RGS4 inh: inactive; MrgX1 allo act: inactive; RGS4 pot: inactive; MrgX1 antag: inactive

Results for CC1CCCC(NC(=O)Cn2cc3c(n2)CCCCC3)C1C (stereo not drawn) ?
MrgX1 ag: inactive; RGS4 inh: inactive; MrgX1 allo act: 6.5*; RGS4 pot: inactive; MrgX1 antag: inactive; MrgX1 allo conf: inactive; HEK293 Ca flux: inactive; HEK293 Ca counter: inactive; HEK293 Ca cntr2: inactive

What do the screens show for `CCNC(=O)NC1c2ccccc2CSc2ccccc21` (stereo not drawn)?
MrgX1 ag: inactive; RGS4 inh: inactive; MrgX1 allo act: inactive; RGS4 pot: inactive; MrgX1 antag: inactive

Results for O=C(CN(C1CCCCC1)S(=O)(=O)c1ccc(Cl)cc1)NCc1ccncc1 ?
MrgX1 ag: inactive; RGS4 inh: inactive; MrgX1 allo act: inactive; RGS4 pot: inactive; MrgX1 antag: inactive

How did O=C(CCl)Nc1cccc(Oc2ccccc2)c1 do in these assays?
MrgX1 ag: inactive; RGS4 inh: inactive; MrgX1 allo act: 13*; RGS4 pot: inactive; MrgX1 antag: inactive; MrgX1 allo conf: inactive; HEK293 Ca flux: inactive; HEK293 Ca counter: inactive; HEK293 Ca cntr2: 48*

What do the screens show for `CC1=NOC(=O)/C1=C\c1ccc(-c2ccc(Br)cc2)o1`?
RGS4 inh: inactive; RGS4 pot: inactive

Results for CC(C)C(OC(=O)c1cc2sccc2n1C)C(=O)NCC1CCCO1 (stereo not drawn) ?
MrgX1 ag: inactive; RGS4 inh: inactive; MrgX1 allo act: inactive; RGS4 pot: inactive; MrgX1 antag: inactive

How did O=C(c1ccc(-c2cccc(Cl)c2Cl)o1)N1CCOCC1 do in these assays?
MrgX1 ag: inactive; RGS4 inh: inactive; MrgX1 allo act: inactive; RGS4 pot: inactive; MrgX1 antag: inactive

What do the screens show for `CCc1nc2ccc(C(=O)N(C)CC(=O)Nc3ccc(Cl)c(C(F)(F)F)c3)cc2nc1CC`?
MrgX1 ag: inactive; RGS4 inh: inactive; MrgX1 allo act: 14*; RGS4 pot: inactive; MrgX1 antag: inactive; MrgX1 allo conf: inactive; HEK293 Ca flux: inactive; HEK293 Ca counter: inactive; HEK293 Ca cntr2: inactive

How did Cc1cc(C)cc(NC(=O)COc2ccc(C(=S)N3CCOCC3)cc2)c1 do in these assays?
MrgX1 ag: inactive; RGS4 inh: inactive; MrgX1 allo act: inactive; RGS4 pot: inactive; MrgX1 antag: inactive

How did Nc1nc(Nc2ccccc2Br)nc(C(F)(F)F)n1 do in these assays?
MrgX1 ag: inactive; RGS4 inh: inactive; MrgX1 allo act: 9.1*; RGS4 pot: inactive; MrgX1 antag: inactive; MrgX1 allo conf: inactive; HEK293 Ca flux: inactive; HEK293 Ca counter: inactive; HEK293 Ca cntr2: inactive

Results for C=CCOc1c(CCC)cc(CCC)cc1C(N)=O ?
MrgX1 ag: inactive; RGS4 inh: inactive; MrgX1 allo act: 24*; RGS4 pot: inactive; MrgX1 antag: inactive; MrgX1 allo conf: inactive; HEK293 Ca flux: inactive; HEK293 Ca counter: inactive; HEK293 Ca cntr2: inactive
